ChEMBL document CHEMBL3352282, “Design and synthesis of novel azapeptide activators of apoptosis mediated by caspase-9 in cancer cells” (Bioorg Med Chem Lett, 2014)
The source made the active and inactive calls. The calls are words filed in the database; no cut-off is given here.

Key:
MDA-MB-231 [1] = test: Induction of cell death in serum starved human MDA-MB-231 cells at 50 uM after 16 hrs by trypan blue dye exclusion assay; format: functional
Procedure, shortened: (§1)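 Breast cancer line serum-starved 6 h, then exposed to compound (DMSO vehicle) for 16 h at a final 50 µM or 100 µM. Cells trypsinized, stained with Trypan blue and counted. Cell death expressed as percentage, relative to vehicle. Mean ± SEM of three independent experiments, paired comparison to DMSO control.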

MDA-MB-231 [2] = test: Induction of apoptosis in serum starved human MDA-MB-231 cells assessed as caspase-9 activation at 50 uM after 16 hrs by Western blotting method; format: functional, cell-based
Procedure, shortened: (§2)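 MDA-MB-231 cells serum-starved 6 h, then exposed to DMSO vehicle, etoposide, AVPI-NH₂ or analogs at one final concentration (50 or 100 µM, per line), harvested; caspase-3 and caspase-9 activation assessed by Western blotting. Quantification as mean ± SEM of three independent experiments.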

MDA-MB-231 [3] = test: Induction of cell death in serum starved human MDA-MB-231 cells at 100 uM after 16 hrs by trypan blue dye exclusion assay; format: functional; procedure, shortened: as §1
MDA-MB-231 [4] = test: Induction of apoptosis in serum starved human MDA-MB-231 cells assessed as caspase-3 activation at 100 uM after 16 hrs by Western blotting method; format: functional, cell-based; procedure, shortened: as §2
MDA-MB-231 [5] = test: Induction of apoptosis in serum starved human MDA-MB-231 cells assessed as caspase-3 activation at 50 uM after 16 hrs by Western blotting method; format: functional, cell-based; procedure, shortened: as §2
MDA-MB-231 [6] = test: Induction of apoptosis in serum starved human MDA-MB-231 cells assessed as caspase-9 activation after 16 hrs by Western blotting method; format: functional, cell-based; settings: MDA-MB-231, 16 h
Procedure, shortened: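 MDA-MB-231 cells serum-starved 6 h, treated 16 h across a concentration series (about 12.5–125 µM), harvested; total and cleaved caspase-9 immunoblotted and quantified. Mean ± SEM of two independent experiments; significance versus paired DMSO condition.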

MDA-MB-231 [7] = test: Induction of apoptosis in serum starved human MDA-MB-231 cells assessed as caspase-9 activation at 100 uM after 16 hrs by Western blotting method; format: functional, cell-based; procedure, shortened: as §2

Row | Compound | Activity (MDA-MB-231 [1]) | Activity (MDA-MB-231 [2]) | Activity (MDA-MB-231 [3]) [%] | Activity (MDA-MB-231 [4]) | Activity (MDA-MB-231 [5]) | EC50 (MDA-MB-231 [6]) [µM] | Activity (MDA-MB-231 [7])
1 | C[C@H](N)C(=O)NN(Cc1ccccc1)C(=O)N1CCC[C@H]1C(=O)NC(c1ccccc1)c1ccccc1 | Active | Active | 50 | Active | Active | 50.2 | Active
2 | C=CCN(NC(=O)[C@H](C)N)C(=O)N1CCC[C@H]1C(=O)NC(c1ccccc1)c1ccccc1 | inactive | – | 50 | Active | – | – | Active
3 | C[C@H](N)C(=O)NN(C)C(=O)N1CCC[C@H]1C(=O)NC(c1ccccc1)c1ccccc1 | Active | – | 50 | Active | – | – | Active
4 | C#CCN(NC(=O)[C@H](C)N)C(=O)N1CCC[C@H]1C(=O)NC(c1ccccc1)c1ccccc1 | inactive | – | 50 | Active | – | – | Active
5 | C[C@H](N)C(=O)NNC(=O)N1CCC[C@H]1C(=O)NC(c1ccccc1)c1ccccc1 | Active | – | 50 | Active | – | 73.4 | Active
6 | COc1cc([C@@H]2c3cc4c(cc3[C@@H](O[C@@H]3O[C@@H]5CO[C@@H](C)O[C@H]5[C@H](O)[C@H]3O)[C@H]3COC(=O)[C@H]23)OCO4)cc(OC)c1O [ETOPOSIDE] | 50% | inactive | – | – | Active | – | –
